Drawing on ChEMBL document CHEMBL4190271, “Semisynthesis and Kappa-Opioid Receptor Activity of Derivatives of Columbin, a Furanolactone Diterpene” (J Nat Prod, 2017), this text covers EC50, Emax and fold change (FC) for nine compounds.

Format in all cases: functional, cell-based
Assay [1] has as its target T1, Kappa-type opioid receptor (Homo sapiens, UniProt P41145). Description: Agonist activity at human kappa-type opioid receptor expressed in CHO-K1 cells assessed as inhibition of forskolin-induced cAMP accumulation after 30 mins by luminescence-based assay. Put shortly:
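CHO-K1 cells stably expressing human κ-opioid receptor, tested in a HitHunter cAMP assay for inhibition of forskolin-induced cAMP accumulation, run per the manufacturer's directions. Compounds were tested up to 50 μM. Emax is expressed relative to salvinorin A, set at 100%. EC50 and Emax are given as means ± SEM of at least 2 independent experiments, each run in triplicate.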
(In general: Cyclic AMP is a second messenger, typically raised through Gs and lowered through Gi signalling.)

The target of assay [2] is T1, Kappa-type opioid receptor. Description: Agonist activity at human kappa-type opioid receptor expressed in CHO-K1 cells assessed as inhibition of forskolin-induced cAMP accumulation up to 50 uM after 30 mins by luminescence-based assay. Put shortly:
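CHO-K1 cells stably expressing human κ-opioid receptor; HitHunter cAMP assay, run per the kit directions, measuring inhibition of forskolin-induced cAMP accumulation. Compounds tested up to 50 μM. Reference agonist sets E_max = 100%. EC₅₀ and E_max given as means ± standard error of the mean from n ≥ 2 independent experiments, each in triplicate.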

Assay [3] concerns the target T1, Kappa-type opioid receptor. Description: Agonist activity at human kappa-type opioid receptor expressed in CHO-K1 cells assessed as inhibition of forskolin-induced cAMP accumulation after 30 mins by luminescence-based assay relative to columbin.

T1 sequence (P41145 whole entry): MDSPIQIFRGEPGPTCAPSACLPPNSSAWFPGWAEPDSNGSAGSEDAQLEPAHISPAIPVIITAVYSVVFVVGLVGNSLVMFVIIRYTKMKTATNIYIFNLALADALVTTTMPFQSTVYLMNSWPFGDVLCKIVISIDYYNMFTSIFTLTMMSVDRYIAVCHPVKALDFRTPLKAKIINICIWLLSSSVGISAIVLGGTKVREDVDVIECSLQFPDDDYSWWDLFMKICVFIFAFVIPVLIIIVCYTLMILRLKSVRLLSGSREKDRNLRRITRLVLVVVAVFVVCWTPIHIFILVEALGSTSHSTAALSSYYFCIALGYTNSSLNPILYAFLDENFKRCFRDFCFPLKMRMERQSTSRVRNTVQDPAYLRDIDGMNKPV

`C[C@@]12C[C@H](c3ccoc3Br)OC(=O)[C@@H]1CC[C@]1(C)[C@H]2[C@@H]2OC(=O)[C@@]1(O)[C@@H](Br)[C@@H]2Br`: the half-maximal effective concentration (EC50) (as a rule, the concentration needed to bring the measured effect to its halfway point) in assay [1] was > 50 µM. For the same compound, in assay [2], the Emax (usually the maximal effect, on the per cent scale that the assay sets) amounted to 0%.
Turning to `C[C@@]12C[C@H](c3ccoc3)OC(=O)[C@@H]1CC[C@]1(C)[C@H]2[C@H]2C=C[C@]1(O)C(=O)O2`, the EC50 in assay [1] was > 50 µM. Further, the Emax in assay [2] is 0%.
Take `COCO[C@@]12C=C[C@@H](OC1=O)[C@H]1[C@]3(C)C[C@H](c4ccoc4)OC(=O)[C@@H]3CC[C@]12C`: in assay [1], the EC50 was 12 µM and the Emax worked out at 100%. Also, the fold change (FC) in assay [3] is > 4.2.
In the case of `C[C@@]12C[C@H](c3ccoc3Br)OC(=O)[C@@H]1CC[C@]1(C)[C@H]2[C@H]2C=C[C@]1(O)C(=O)O2`, the EC50 in assay [1] is > 50 µM. Further, in assay [2], the Emax was found to be 0%.
On to `C[C@@]12C[C@H](c3ccoc3)OC(=O)[C@@H]1CC[C@]1(C)[C@H]2[C@@H]2OC(=O)[C@@]1(O)[C@H](O)[C@@H]2O`, for which, in assay [1], the EC50 amounted to 16 µM and the Emax turned out to be 100%. For the same compound, the fold change (FC) in assay [3] was > 3.1.
With `CC(=O)O[C@@H]1[C@H]2OC(=O)[C@@](O)([C@@H]1OC(C)=O)[C@]1(C)CC[C@H]3C(=O)O[C@@H](c4ccoc4)C[C@@]3(C)[C@H]21`, in assay [1], the EC50 is > 50 µM. Also, the Emax in assay [2] was determined as 0%.
As for `C[C@@]12C[C@H](c3ccoc3)OC(=O)[C@@H]1CC[C@]1(C)[C@H]2[C@H]2C=C[C@]1(OC(=O)/C=C/c1ccccc1)C(=O)O2`, in assay [1], the EC50 turned out to be 6 µM and the Emax was 100%. For the same compound, in assay [3], the fold change (FC) was > 8.3.
Regarding `C[C@@]12C[C@H](c3ccoc3)OC(=O)[C@@H]1CC[C@]1(C)[C@H]2[C@H]2CC[C@]1(O)C(=O)O2`, in assay [1], the EC50 was 2 µM and the Emax came out at 100%. In assay [3], the fold change (FC) was > 25.
Turning to `CC(=O)O[C@@]12C=C[C@@H](OC1=O)[C@H]1[C@]3(C)C[C@H](c4ccoc4)OC(=O)[C@@H]3CC[C@]12C`, in assay [1], the EC50 was 8 µM and the Emax amounted to 100%. For the same compound, the fold change (FC) in assay [3] was > 6.3.
